In PMC4235008 (Neoplasia (New York, N.Y.), 2014):

Test system: PC3 xenografts
Test: PET imaging of PC3 xenografted Nu/Nu mice
Type: in vivo, mouse
Conditions: 15 MBq injected, 20-minute scan
In short: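 Male Nu/Nu mice (4–6 weeks old) got s.c. PC3 cells (1 × 10^6 in PBS, shoulders) or LNCaP cells (2.5 × 10^6 in PBS/Matrigel 1:1, hips). Tumors grew ≥4 weeks to ≥5 mm. Under isoflurane, mice received i.v. 3.7–7.4 MBq 64Cu peptide or 15 MBq [18F]-FDG, on a heated bed. Scans ran 20 min on small-animal PET with 3D MLEM reconstruction. ROI activity was expressed per cm³ as % injected dose.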

PC3 tumor [18F]-FDG uptake (PET): faultless
Structure (SMILES): OC[C@H]1OC(O)[C@H]([18F])[C@@H](O)[C@@H]1O (stereo partly drawn) [[^18F]-FDG, [^18F]-fluoro-2-deoxy-D-glucose]
